How the values were obtained:
Type in all cases: functional
UACC-62 = experiment: Cytotoxicity against human UACC62 cells assessed as cell growth at 0.1 uM after 48 hrs by sulforhodamine B assay; conditions: UACC-62, 48 h, read-out: Activity
OVCAR-4 [1] = experiment: Growth inhibition of human OVCAR4 cells after 48 hrs by sulforhodamine B assay; conditions: OVCAR-4, 48 h
Summary of the method: (§1)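 Adherent NCI-60 lines were grown in RPMI 1640 with 5% FBS and 2 mM L-glutamine, plated at 5000–40,000 cells/well and preincubated 24 h. They were then exposed to five concentrations (0.01–100 µM, from a DMSO stock) for 48 h at 37 °C, 5% CO2. Cells were fixed with cold TCA (10% final, 60 min, 4 °C) and stained with 0.4% SRB. Dye was solubilized in 10 mM Tris base and A515 read. GI50 was derived from time-zero, control and treated absorbances.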

SNB-19 = experiment: Cytotoxicity against human SNB19 cells assessed as cell growth at 0.01 uM after 48 hrs by sulforhodamine B assay; conditions: SNB-19, 48 h, read-out: Activity
NCI-H322M [2] = experiment: Cytotoxicity against human NCI-H322M cells assessed as cell growth at 100 uM after 48 hrs by sulforhodamine B assay; conditions: read-out: Activity
A498 = experiment: Cytotoxicity against human A498 cells assessed as cell growth at 10 '-5 M after 48 hrs by sulforhodamine B assay; conditions: A498, 48 h, read-out: Activity
Summary of the method: (§2)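 Primary NCI-60 single-dose screen at 10 µM. Cells were grown in RPMI 1640 with 5% FBS and 2 mM L-glutamine and plated 24 h before drug addition. Compound was solubilized in DMSO, then exposed for 48 h at 37 °C under 5% CO2. Cells were TCA-fixed and stained with SRB, and absorbance was read at 515 nm. Growth was expressed relative to time-zero and untreated controls.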

OVCAR-5 = experiment: Cytotoxicity against human OVCAR5 cells assessed as cell growth at 10 uM after 48 hrs by sulforhodamine B assay; conditions: OVCAR-5, 48 h, read-out: Activity
MDA-MB-231 = experiment: Cytotoxicity against human MDA-MB-231 cells assessed as cell growth at 0.1 uM after 48 hrs by sulforhodamine B assay; conditions: MDA-MB-231, 48 h, read-out: Activity
NCI-H23 = experiment: Cytotoxicity against human NCI-H23 cells assessed as cell growth at 0.1 uM after 48 hrs by sulforhodamine B assay; conditions: NCI-H23, 48 h, read-out: Activity
LOX IMVI = experiment: Cytotoxicity against human LOXIMVI cells assessed as cell growth at 10 '-5 M after 48 hrs by sulforhodamine B assay; conditions: read-out: Activity
DU-145 = experiment: Cytotoxicity against human DU145 cells assessed as cell growth at 1 uM after 48 hrs by sulforhodamine B assay; conditions: DU-145, 48 h, read-out: Activity
Summary of the method: (§3)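 NCI-60 five-dose screen. Cells were grown in RPMI 1640 with 5% FBS and 2 mM L-glutamine and preincubated 24 h. Compound (DMSO stock) was tested at 0.01, 0.1, 1, 10 and 100 µM for 48 h at 37 °C. Cells were fixed in situ with cold TCA (final 10%) and stained with 0.4% SRB. A515 was read, and percent growth was calculated against time-zero and control plates.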

SN12C = experiment: Cytotoxicity against human SN12C cells assessed as cell growth at 10 '-5 M after 48 hrs by sulforhodamine B assay; conditions: read-out: Activity
NCI-H460 = experiment: Cytotoxicity against human NCI-H460 cells assessed as cell growth at 10 '-5 M after 48 hrs by sulforhodamine B assay; conditions: NCI-H460, 48 h, read-out: Activity
OVCAR-4 [3] = experiment: Cytotoxicity against human OVCAR4 cells assessed as cell growth at 10 '-5 M after 48 hrs by sulforhodamine B assay; conditions: OVCAR-4, 48 h, read-out: Activity
COLO 205 = experiment: Cytotoxicity against human COLO205 cells assessed as cell growth at 100 uM after 48 hrs by sulforhodamine B assay; conditions: COLO 205, 48 h, read-out: Activity; summary of the method: as §3
SK-OV-3 [4] = experiment: Cytotoxicity against human SKOV3 cells assessed as cell growth at 100 uM after 48 hrs by sulforhodamine B assay; conditions: SK-OV-3, 48 h, read-out: Activity
SNB-75 = experiment: Cytotoxicity against human SNB75 cells assessed as cell growth at 0.1 uM after 48 hrs by sulforhodamine B assay; conditions: SNB-75, 48 h, read-out: Activity
CAKI-1 = experiment: Cytotoxicity against human Caki1 cells assessed as cell growth at 10 '-5 M after 48 hrs by sulforhodamine B assay; conditions: CAKI-1, 48 h, read-out: Activity; summary of the method: as §2
HCT-15 [5] = experiment: Cytotoxicity against human HCT15 cells assessed as cell growth at 0.1 uM after 48 hrs by sulforhodamine B assay; conditions: HCT-15, 48 h, read-out: Activity
Summary of the method: (§4)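 Five-dose NCI panel run at 0.01, 0.1, 1, 10 and 100 µM. Cells were in RPMI 1640 with 5% FBS and 2 mM L-glutamine, seeded at 5000–40,000 cells/well and pre-incubated 24 h. Drug was diluted from a DMSO stock into medium with 50 µg/ml gentamicin. Exposure was 48 h at 37 °C, 5% CO2. Cells were fixed with cold TCA and stained with 0.4% SRB, read at 515 nm. Percent growth came from time-zero, control and test absorbances.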

NCI-H522 = experiment: Cytotoxicity against human NCI-H522 cells assessed as cell growth at 10 '-5 M after 48 hrs by sulforhodamine B assay; conditions: NCI-H522, 48 h, read-out: Activity
HCT-15 [6] = experiment: Cytotoxicity against human HCT15 cells assessed as cell growth at 1 uM after 48 hrs by sulforhodamine B assay; conditions: HCT-15, 48 h, read-out: Activity; summary of the method: as §4
SK-MEL-2 = experiment: Cytotoxicity against human SK-MEL-2 cells assessed as cell growth at 0.1 uM after 48 hrs by sulforhodamine B assay; conditions: SK-MEL-2, 48 h, read-out: Activity
SK-OV-3 [7] = experiment: Cytotoxicity against human SKOV3 cells assessed as cell growth at 0.1 uM after 48 hrs by sulforhodamine B assay; conditions: SK-OV-3, 48 h, read-out: Activity
IGROV-1 = experiment: Cytotoxicity against human IGROV1 cells assessed as cell growth at 10 '-5 M after 48 hrs by sulforhodamine B assay; conditions: IGROV-1, 48 h, read-out: Activity
HOP-62 = experiment: Cytotoxicity against human HOP62 cells assessed as cell growth at 0.1 uM after 48 hrs by sulforhodamine B assay; conditions: HOP-62, 48 h, read-out: Activity; summary of the method: as §4
ACHN = experiment: Cytotoxicity against human ACHN cells assessed as cell growth at 10 '-5 M after 48 hrs by sulforhodamine B assay; conditions: read-out: Activity; summary of the method: as §2
PC-3 = experiment: Growth inhibition of human PC3 cells after 48 hrs by sulforhodamine B assay; conditions: PC-3, 48 h; for CC50: read-out: LC50 (the source's name); summary of the method: as §1
NCI-H322M [8] = experiment: Growth inhibition of human NCI-H322M cells after 48 hrs by sulforhodamine B assay; conditions: for CC50: read-out: LC50 (the source's name); summary of the method: as §1
RXF 393 = experiment: Cytotoxicity against human RXF393 cells assessed as cell growth at 10 uM after 48 hrs by sulforhodamine B assay; conditions: RXF 393, 48 h, read-out: Activity

Work on `Cc1ccc2nc(Nc3c(C)cccc3C)sc2c1` yielded a growth at 0.1 µM (UACC-62) of 85%, a GI50 (OVCAR-4 [1]) greater than 100 µM and an LC50 (OVCAR-4 [1]) greater than 100 µM. The TGI (OVCAR-4 [1]) was greater than 100 µM, the growth at 0.01 µM (SNB-19) was 94% and the growth at 100 µM (NCI-H322M [2]) was 69%. The growth at 10 µM (A498) was 38%, the growth at 10 µM (OVCAR-5) was 65% and the growth at 0.1 µM (MDA-MB-231) was 84%. It also gave a growth at 0.1 µM (NCI-H23) of 92%, a growth at 10 µM (LOX IMVI) of 24.7% and a growth at 1 µM (DU-145) of 94%. It also gave a growth at 10 µM (SN12C) of 50%, a growth at 10 µM (NCI-H460) of 22.7% and a growth at 10 µM (OVCAR-4 [3]) of 63%. For the same compound, the growth at 100 µM (COLO 205) was 64%, the growth at 100 µM (SK-OV-3 [4]) was 54% and the growth at 0.1 µM (SNB-75) was 61%. For the same compound, the growth at 10 µM (CAKI-1) was 22.1%, the growth at 0.1 µM (HCT-15 [5]) was 98% and the growth at 10 µM (NCI-H522) was 19.7%. For the same compound, the growth at 1 µM (HCT-15 [6]) was 48%, the growth at 0.1 µM (SK-MEL-2) was 99% and the growth at 0.1 µM (SK-OV-3 [7]) was 104%. The growth at 10 µM (IGROV-1) was 49.2%, the growth at 0.1 µM (HOP-62) was 98% and the growth at 10 µM (ACHN) was 52.2%. The TGI (PC-3) was greater than 100 µM, the CC50 (PC-3) was greater than 100 µM and the GI50 (NCI-H322M [8]) was greater than 100 µM. For the same compound, the TGI (NCI-H322M [8]) was greater than 100 µM, the CC50 (NCI-H322M [8]) was greater than 100 µM and the growth at 10 µM (RXF 393) was 27%.

Work on `Clc1cccc(Cl)c1Nc1nc2cccc(Cl)c2s1` yielded a growth at 0.1 µM (UACC-62) of 86%, a GI50 (OVCAR-4 [1]) of 0.708 µM and an LC50 (OVCAR-4 [1]) of 5.05 µM. It also gave a TGI (OVCAR-4 [1]) of 2.14 µM, a growth at 0.01 µM (SNB-19) of 91% and a growth at 100 µM (NCI-H322M [2]) of -95%. The growth at 10 µM (A498) was -53.6%, the growth at 10 µM (OVCAR-5) was -93% and the growth at 0.1 µM (MDA-MB-231) was 81%. For the same compound, the growth at 0.1 µM (NCI-H23) was 83%, the growth at 10 µM (LOX IMVI) was -88.3% and the growth at 1 µM (DU-145) was 75%. It also gave a growth at 10 µM (SN12C) of -71.5%, a growth at 10 µM (NCI-H460) of -57.9% and a growth at 10 µM (OVCAR-4 [3]) of 6.72%. For the same compound, the growth at 100 µM (COLO 205) was -52%, the growth at 100 µM (SK-OV-3 [4]) was -100% and the growth at 0.1 µM (SNB-75) was 85%. For the same compound, the growth at 10 µM (CAKI-1) was -10.6%, the growth at 0.1 µM (HCT-15 [5]) was 99% and the growth at 10 µM (NCI-H522) was -64%. For the same compound, the growth at 1 µM (HCT-15 [6]) was 59%, the growth at 0.1 µM (SK-MEL-2) was 88% and the growth at 0.1 µM (SK-OV-3 [7]) was 99%. The growth at 10 µM (IGROV-1) was 3.69%, the growth at 0.1 µM (HOP-62) was 96% and the growth at 10 µM (ACHN) was -18.9%. For the same compound, the GI50 (PC-3) was 0.526 µM, the TGI (PC-3) was 2.3 µM and the CC50 (PC-3) was 6.81 µM. The GI50 (NCI-H322M [8]) was 1.46 µM, the TGI (NCI-H322M [8]) was 3.01 µM and the CC50 (NCI-H322M [8]) was 6.19 µM. For the same compound, the growth at 10 µM (RXF 393) was -73%.

— ChEMBL document CHEMBL2040734, “Benzothiazoles: search for anticancer agents” (2012)
